Source: ChEMBL document CHEMBL4138245, “Design and synthesis of novel quinacrine-[1,3]-thiazinan-4-one hybrids for their anti-breast cancer activity” (Eur J Med Chem, 2018)
Active and inactive are the calls of the source. The rule behind the calls is not given here.

Legend:
MDA-MB-468 = test: Antiproliferative activity against human MDA-MB-468 cells after 48 hrs by SRB assay; type: functional, cell-based; conditions: MDA-MB-468, 48 h
In short: (§1)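 SRB assay: 5,000-10,000 cells/well plated, 24 h at 37 °C/5% CO2 before drug; seven concentrations from 100 μM down (two- to ten-fold serial dilutions, DMSO ≤0.1% final) for 48 h; TCA fixation (10% final, 60 min, 4 °C), 0.4% SRB in 1% acetic acid, solubilized in 10 mM Tris base, absorbance 515-564 nm; growth = (Ti−Tz)/(C−Tz)×100; IC50 from sigmoidal variable-slope fit; triplicates, ≥2 independent experiments.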

MDA-MB-231 = test: Antiproliferative activity against human MDA-MB-231 cells after 48 hrs by SRB assay; type: functional, cell-based; conditions: MDA-MB-231, 48 h; in short: as §1
MCF7 [1] = test: Antiproliferative activity against human MCF7 cells after 48 hrs by SRB assay; type: functional, cell-based; conditions: MCF7, 48 h; in short: as §1
184B5 = test: Antiproliferative activity against human 184B5 cells after 48 hrs by SRB assay; type: cell-based; conditions: 184B5, 48 h; in short: as §1
MCF7 [2] = test: Anticlonogenic activity against human MCF7 cells at 0.39 to 1.5 uM after 12 hrs by crystal violet staining based assay; type: functional, cell-based
In short: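 Clonogenic assay: 1000 cells/well seeded, treated after overnight attachment for 12 h, then medium replaced and cells grown until control colonies were large enough; colonies stained with crystal violet.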

IC50 (MDA-MB-468) [µM] | IC50 (MDA-MB-231) [µM] | IC50 (MCF7 [1]) [µM] | Compound | IC50 (184B5) [µM] | Activity (MCF7 [2])
4.58 | 5.36 | 4.97 | COc1ccc2nc3cc(Cl)ccc3c(NCCCN3C(=O)CCSC3c3ccc(F)cc3)c2c1 (configuration not stated) | 28.2 | –
5.19 | 3.44 | 4.31 | COc1ccc2nc3cc(Cl)ccc3c(NCCCN3C(=O)CCSC3c3c(F)cccc3Cl)c2c1 (configuration not stated) | 3.1 | –
28.6 | 22.5 | 38.4 | CCN(CC)CCCC(C)Nc1ccnc2cc(Cl)ccc12 (configuration not stated) [CHLOROQUINE PHOSPHATE] | 76.1 | –
3.2 | 4.41 | 3.81 | COc1ccc2nc3cc(Cl)ccc3c(NCCCN3C(=O)CCSC3c3c(F)cccc3F)c2c1 (configuration not stated) | 29.3 | –
4.87 | 4.56 | 1.66 | COc1ccc2nc3cc(Cl)ccc3c(NCCCN3C(=O)CCSC3c3ccc[nH]3)c2c1 (configuration not stated) | 12.9 | –
19.9 | 10.8 | 15.3 | COc1ccc2nc3cc(Cl)ccc3c(NCCCN3C(=O)CCSC3c3ccccc3Cl)c2c1 (configuration not stated) | 69.6 | –
6.97 | 4.87 | 5.52 | COc1ccc2nc3cc(Cl)ccc3c(NCCCN3C(=O)CCSC3c3ccc(C)cc3)c2c1 (configuration not stated) | 5.66 | –
3.72 | 3.07 | 1.85 | COc1ccc2nc3cc(Cl)ccc3c(NCCCN3C(=O)CCSC3c3ccc(Cl)cc3Cl)c2c1 (configuration not stated) | 4.28 | –
4.43 | 3.53 | 3.4 | COc1ccc2nc3cc(Cl)ccc3c(NCCCN3C(=O)CCSC3c3ccc(Cl)cc3)c2c1 (configuration not stated) | 5.02 | –
10.4 | 7.48 | 8.94 | COc1ccc2nc3cc(Cl)ccc3c(NCCCN3C(=O)CCSC3c3ccnc4ccccc34)c2c1 (configuration not stated) | 27.1 | –
3.56 | 2.63 | 3.09 | COc1ccc2nc3cc(Cl)ccc3c(NCCCN3C(=O)CCSC3c3ccc(N(C)C)cc3)c2c1 (configuration not stated) | 13.2 | –
3.79 | 4.54 | 3.39 | COc1ccc2nc3cc(Cl)ccc3c(NCCCN3C(=O)CCSC3c3ccc(F)cc3F)c2c1 (configuration not stated) | 5.08 | –
4.72 | 4.07 | 4.79 | COc1ccc2nc3cc(Cl)ccc3c(NCCCN3C(=O)CCSC3c3ccccc3)c2c1 (configuration not stated) | 9.32 | –
1.21 | 0.77 | 0.99 | COc1ccc2nc3cc(Cl)ccc3c(NCCCN3C(=O)CCSC3c3ccccc3[N+](=O)[O-])c2c1 (configuration not stated) | 1.83 | –
38.6 | 40.1 | 39.3 | COc1ccc2nc3cc(Cl)ccc3c(NCCCN3C(=O)CCSC3c3ccccc3Br)c2c1 (configuration not stated) | 15.6 | –
5.25 | 5.85 | 5.05 | COc1ccc2nc3cc(Cl)ccc3c(NCCCN3C(=O)CCSC3C3CCCCC3)c2c1 (configuration not stated) | 7.71 | –
21.6 | 10.8 | 16.2 | COc1ccc2nc3cc(Cl)ccc3c(NCCCN3C(=O)CCSC3c3ccncc3)c2c1 (configuration not stated) | 14.6 | –
1.68 | 3.32 | 1.85 | COc1ccc2nc3cc(Cl)ccc3c(NCCCN3C(=O)CCSC3c3ccc(N(c4ccccc4)c4ccccc4)cc3)c2c1 (configuration not stated) | 3.11 | –
3.96 | 3.25 | 4.19 | CCN(CC)CCCC(C)Nc1c2ccc(Cl)cc2nc2ccc(OC)cc12 (configuration not stated) [QUINACRINE] | 4.96 | Active
3.67 | 3.46 | 3.57 | COc1ccc2nc3cc(Cl)ccc3c(NCCCN3C(=O)CCSC3c3ccco3)c2c1 (configuration not stated) | 3.6 | –
9.41 | 4.68 | 7.04 | COc1ccc2nc3cc(Cl)ccc3c(NCCCN3C(=O)CCSC3c3ccc([N+](=O)[O-])cc3)c2c1 (configuration not stated) | 19.5 | –
25.5 | 37.1 | 31.3 | COc1ccc2nc3cc(Cl)ccc3c(NCCCN3C(=O)CCSC3c3ccc(Br)cc3)c2c1 (configuration not stated) | 35.8 | –
2.68 | 4.11 | 2.29 | COc1ccc2nc3cc(Cl)ccc3c(NCCCN3C(=O)CCSC3c3ccccc3F)c2c1 (configuration not stated) | 35.6 | –
1.29 | 7.54 | 4.41 | COc1ccc2nc3cc(Cl)ccc3c(NCCCN3C(=O)CCSC3c3c(Cl)cccc3Cl)c2c1 (configuration not stated) | 3.84 | –
